Here are results for eight compounds from ChEMBL document CHEMBL4359830, “Discovery and structure-activity relationship of novel diphenylthiazole derivatives as BTK inhibitor with potent activity against B cell lymphoma cell lines” (Eur J Med Chem, 2019).

Test [1] deals with Tyrosine-protein kinase BTK (Homo sapiens, UniProt Q06187). The experiment in a line: Inhibition of human recombinant full length N-terminal His tagged BTK expressed in baculovirus infected Sf9 cells using poly (Glu,Tyr) 4:1 as substrate measured after 60 mins in presence of ATP by ADP-Glo kinase assay. (In general: ADP-Glo first removes unused ATP, then detects ADP through luciferase.)

Test [2] relates to Raji. Put plainly: Antiproliferative activity against human Raji cells measured after 72 hrs by CCK-8 assay. The class given is functional, cell-based. In short, it runs like this:
(§1)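 Ramos or Raji cells in RPMI-1640 with 10% FBS and 1% penicillin-streptomycin at 37 °C, 5% CO2. Seeded at 2000–3000 cells/well one day before compound addition. Exposure 72 h, then CCK-8 with absorbance at 450 nm. […] Single-point inhibition at 40 µM reported as mean ± standard deviation.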

Test [3] relates to Ramos. Put plainly: Antiproliferative activity against human Ramos cells measured after 72 hrs by CCK-8 assay. The class given is functional, cell-based. The gist of the method:
as §1

In test [4] the test system is Raji. Put plainly: Antiproliferative activity against human Raji cells at 40 uM measured after 72 hrs by CCK-8 assay relative to control. Conditions: for inhibition at 40 µM: Homo sapiens, Raji, 72 h. The class given is functional. The gist of the method: as §1
Test [5] concerns Ramos. The experiment in a line: Antiproliferative activity against human Ramos cells at 40 uM measured after 72 hrs by CCK-8 assay relative to control. The class given is functional. As to conditions: for inhibition at 40 µM: Homo sapiens, Ramos, 72 h. In short, it runs like this:
as §1
(Formazan colour is commonly taken as a measure of viable cells.)

In test [6] the test system is Ramos. Put plainly: Potency index, ratio of ibrutinib IC50 to compound IC50 for antiproliferative activity against human Ramos cells. The class given is functional.
The subject of test [7] is Ramos. Put plainly: Induction of apoptosis in human Ramos cells assessed as early apoptotic cells at 5 uM measured after 15 mins by Annexin-V-APC staining-based flow cytometric analysis (reference value: 0.14 %). The class given is functional. (In general: A flow cytometer gives signals particle by particle.)
Test [8] relates to Raji. Put plainly: Cell cycle arrest in human Raji cells assessed as accumulation at G0/G1 phase at 1 uM measured after 48 hrs by propidium iodide/RNase staining based flow cytometric analysis (reference value: 48.68 %). The class given is functional.
The subject of test [9] is Ramos. The experiment in a line: Cell cycle arrest in human Ramos cells assessed as accumulation at G2/M phase at 1 uM measured after 48 hrs by propidium iodide/RNase staining based flow cytometric analysis (reference value: 5.98 %). The class given is functional.
Test [10] concerns Raji. The experiment in a line: Cell cycle arrest in human Raji cells assessed as accumulation at G2/M phase at 1 uM measured after 48 hrs by propidium iodide/RNase staining based flow cytometric analysis (reference value: 18.14 %). The class given is functional.
Test [11] deals with Ramos. Put plainly: Cell cycle arrest in human Ramos cells assessed as accumulation at G0/G1 phase at 1 uM measured after 48 hrs by propidium iodide/RNase staining based flow cytometric analysis (reference value: 37.66 %). The class given is functional.
Test [12] deals with Raji. The experiment in a line: Cell cycle arrest in human Raji cells assessed as accumulation at S phase at 1 uM measured after 48 hrs by propidium iodide/RNase staining based flow cytometric analysis (reference value: 33.18 %). The class given is functional.
The test system of test [13] is Raji. Put plainly: Induction of apoptosis in human Raji cells assessed as late apoptotic cells at 5 uM measured after 15 mins by Annexin-V-APC staining-based flow cytometric analysis (reference value: 0.57 %). The class given is functional.
In test [14] the test system is Raji. The experiment in a line: Induction of apoptosis in human Raji cells assessed as early apoptotic cells at 5 uM measured after 15 mins by Annexin-V-APC staining-based flow cytometric analysis (reference value: 0.021 %). The class given is functional.
Test [15] has as its system Raji. The experiment in a line: Induction of apoptosis in human Raji cells assessed as viable cells at 5 uM measured after 15 mins by Annexin-V-APC staining-based flow cytometric analysis (reference value: 97.5 %). The class given is functional.
Test [16] relates to Ramos. The experiment in a line: Induction of apoptosis in human Ramos cells assessed as viable cells at 5 uM measured after 15 mins by Annexin-V-APC staining-based flow cytometric analysis (reference value: 96.5 %). The class given is functional.
In test [17] the test system is Ramos. The experiment in a line: Cell cycle arrest in human Ramos cells assessed as accumulation at S phase at 1 uM measured after 48 hrs by propidium iodide/RNase staining based flow cytometric analysis (reference value: 56.35 %). The class given is functional.
Test [18] deals with Ramos. Put plainly: Induction of apoptosis in human Ramos cells assessed as late apoptotic cells at 5 uM measured after 15 mins by Annexin-V-APC staining-based flow cytometric analysis (reference value: 1.85 %). The class given is functional.
Test [19] has as its system Ramos. The experiment in a line: Induction of apoptosis in human Ramos cells assessed as necrotic cells at 5 uM measured after 15 mins by Annexin-V-APC staining-based flow cytometric analysis (reference value: 1.50 %). The class given is functional.
For test [20], the system named is Raji. Put plainly: Induction of apoptosis in human Raji cells assessed as necrotic cells at 5 uM measured after 15 mins by Annexin-V-APC staining-based flow cytometric analysis (reference value: 1.87 %). The class given is functional.
Test [21] concerns Raji. The experiment in a line: Potency index, ratio of ibrutinib IC50 to compound IC50 for antiproliferative activity against human Raji cells. The class given is functional.

As usually defined, the IC50 is the concentration that inhibits the measured activity by half. The term inhibition denotes the relative decrease from the control value, in per cent. Lower therefore signals a weak effect.

Tyrosine-protein kinase BTK, sequence (Q06187 whole entry): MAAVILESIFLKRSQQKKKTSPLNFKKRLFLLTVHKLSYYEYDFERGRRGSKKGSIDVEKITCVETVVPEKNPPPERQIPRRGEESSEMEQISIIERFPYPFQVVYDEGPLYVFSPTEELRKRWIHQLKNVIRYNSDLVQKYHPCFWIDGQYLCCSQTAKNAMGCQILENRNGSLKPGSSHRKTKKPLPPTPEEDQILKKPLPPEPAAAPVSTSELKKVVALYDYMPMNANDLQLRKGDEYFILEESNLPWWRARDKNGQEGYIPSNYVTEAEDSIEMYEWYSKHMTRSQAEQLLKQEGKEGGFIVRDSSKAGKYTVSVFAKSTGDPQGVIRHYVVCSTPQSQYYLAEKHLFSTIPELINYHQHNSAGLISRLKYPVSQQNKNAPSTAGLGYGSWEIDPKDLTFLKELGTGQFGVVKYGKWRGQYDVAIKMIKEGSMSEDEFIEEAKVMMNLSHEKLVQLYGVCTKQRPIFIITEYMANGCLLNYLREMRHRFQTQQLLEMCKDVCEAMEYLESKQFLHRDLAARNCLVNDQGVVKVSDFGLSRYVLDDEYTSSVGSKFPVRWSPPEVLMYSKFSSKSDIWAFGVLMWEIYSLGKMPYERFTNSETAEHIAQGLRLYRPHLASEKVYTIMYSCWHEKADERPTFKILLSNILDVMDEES

As for `CN1CCN(c2ccc(Nc3nc(-c4cccc(NC(=O)c5ccc(F)cc5)c4)sc3C(N)=O)cc2)CC1`, the IC50 in test [1] was determined as 0.862 µM; in test [2], 2.82 µM; in [3], 1.42 µM. In addition, the inhibition at 40 µM in test [4] was determined as 95.3%; in test [5] it was 95.9%. Further, in [6], the “Ratio IC50” value is 10.

Turning to `CN1CCN(c2ccc(Nc3nc(-c4cccc(NC(=O)c5ccccc5F)c4)sc3C(N)=O)cc2)CC1`, the half-maximal inhibitory concentration (IC50) stood at 2.67 µM in test [1], 3.27 µM in [2] and 1.36 µM in [3]. The inhibition at 40 µM in test [4] worked out at 97.3%; in [5] it was 95.5%. Moreover, the “Ratio IC50” value in test [6] came to 10.

Turning to `CN1CCN(c2ccc(Nc3nc(-c4cccc(NC(=O)c5ccc(Cl)cc5)c4)sc3C(N)=O)cc2)CC1`, the figures for the IC50 in test [1], in test [2] and in [3] were 0.614 µM, 5.7 µM and 1.36 µM, respectively. The inhibition at 40 µM is 92.6% in [4] and 99% in test [5]. For the same compound, the “Ratio IC50” value in test [6] is on record as 10.

`C=CC(=O)N1CCC[C@@H](n2nc(-c3ccc(Oc4ccccc4)cc3)c3c(N)ncnc32)C1` [IBRUTINIB]: the Activity in test [7] was found to be 0.13%; in [8], 70.42%; in test [9], 2.81%; in [10], 14.92%; in test [11], 68.45%; in test [12], 14.66%. Also, the Activity in test [13] was 1.14%; in test [14] it was 0.01%; in [15], 94.8%; in [16], 89.1%; in test [17], 28.73%; in [18], 5.88%. Further, the values for the Activity in test [19] and in test [20] were 4.92% and 4.01%, respectively. Further, the IC50 in test [2] is 16 µM; in test [3], 14.7 µM. Besides, the entries for the “inhibition (INH)” value in test [4] and in [5] were 76.23% and 81.2%, respectively.

For the compound `O=C(Nc1cccc(-c2nc(Nc3ccc(N4CCOCC4)cc3)c(C(=O)O)s2)c1)c1ccc(F)cc1`, the IC50 in test [1] was found to be 1.12 µM; in [2] it was 1.2 µM; in [3] it was 3.51 µM. The “Ratio IC50” value in test [21] worked out at 13. Besides, the inhibition at 40 µM stood at 96.4% in test [4] and 90.5% in [5].

In the case of `CNC(=O)c1sc(-c2cccc(NC(=O)c3ccc(C(C)(C)C)cc3)c2)nc1Nc1ccc(N2CCOCC2)cc1`, the IC50 in [1] turned out to be 8.53 µM; in [2] it was 8.96 µM; in test [3] it was 34.1 µM. Besides, the inhibition at 40 µM in test [4] was determined as 94%; in test [5], 65.8%.

For the compound `CN1CCN(c2ccc(Nc3nc(-c4cccc(NC(=O)c5ccc(C(F)(F)F)cn5)c4)sc3C(N)=O)cc2)CC1`, the results for the 50% inhibitory concentration (IC50) in [1], in test [2] and in test [3] were 0.637 µM, 24.5 µM and 19.8 µM, respectively. Besides, the values for the inhibition at 40 µM in test [4] and in test [5] were 84.6% and 96.6%, respectively.

`NC(=O)c1sc(-c2cccc(NC(=O)c3ccc(F)cc3)c2)nc1Nc1ccc(C(=O)N2CCOCC2)cc1`: the IC50 in test [1] came to 0.733 µM; in [2], 35.4 µM; in test [3] it was 13 µM. The values for the inhibition at 40 µM in [4] and in [5] were 82.5% and 91.5%, respectively.
